Results from ChEMBL document CHEMBL4118021, “Studies of TAK1-centered polypharmacology with novel covalent TAK1 inhibitors” (Bioorg Med Chem, 2017).
The source made the active and inactive calls. The rule behind the calls is not given here.

Key:
[1] = target: T1, Mitogen-activated protein kinase kinase kinase 7 (Homo sapiens, UniProt O43318); experiment: Inhibition of TAK1 (unknown origin) after 60 mins by biochemical assay
T1 sequence (O43318 whole entry): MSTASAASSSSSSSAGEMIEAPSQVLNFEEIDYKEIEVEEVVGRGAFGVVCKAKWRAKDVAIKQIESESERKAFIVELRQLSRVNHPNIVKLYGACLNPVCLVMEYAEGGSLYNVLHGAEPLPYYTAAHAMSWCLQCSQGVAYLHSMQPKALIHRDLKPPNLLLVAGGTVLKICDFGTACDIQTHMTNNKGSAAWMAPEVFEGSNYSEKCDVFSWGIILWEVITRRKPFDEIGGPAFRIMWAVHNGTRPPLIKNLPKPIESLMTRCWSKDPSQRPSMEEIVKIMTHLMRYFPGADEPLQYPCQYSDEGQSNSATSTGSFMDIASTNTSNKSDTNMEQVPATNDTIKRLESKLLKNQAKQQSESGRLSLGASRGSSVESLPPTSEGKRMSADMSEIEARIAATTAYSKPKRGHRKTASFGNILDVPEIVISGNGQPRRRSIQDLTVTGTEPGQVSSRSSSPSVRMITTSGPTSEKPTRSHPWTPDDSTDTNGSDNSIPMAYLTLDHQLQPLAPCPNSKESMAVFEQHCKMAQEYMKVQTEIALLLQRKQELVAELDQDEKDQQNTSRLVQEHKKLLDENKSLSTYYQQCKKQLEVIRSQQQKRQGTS

[2] = target: Y-box-binding protein 1 (Homo sapiens) (UniProt P67809); experiment: Binding affinity to YBX1 in human NCI-H23 cells at 1 uM by mass spectrometry based pull down assay; type: cell-based
[3] = target: Glutathione S-transferase kappa 1 (Homo sapiens) (UniProt Q9Y2Q3); experiment: Binding affinity to GSTK1 in human NCI-H23 cells at 1 uM by mass spectrometry based pull down assay; type: cell-based
[4] = target: Phospholipid hydroperoxide glutathione peroxidase GPX4 (Homo sapiens) (UniProt P36969); experiment: Binding affinity to GPX4 in human NCI-H23 cells at 1 uM by mass spectrometry based pull down assay; type: cell-based
[5] = target: Dynamin-binding protein (Homo sapiens) (UniProt Q6XZF7); experiment: Binding affinity to DNMBP in human NCI-H23 cells at 1 uM by mass spectrometry based pull down assay; type: cell-based
[6] = target: Small ribosomal subunit protein uS7m (Homo sapiens) (UniProt Q9Y2R9); experiment: Binding affinity to MRPS7 in human NCI-H23 cells at 1 uM by mass spectrometry based pull down assay; type: cell-based
[7] = target: Ubiquitin carboxyl-terminal hydrolase 5 (Homo sapiens) (UniProt P45974); experiment: Binding affinity to USP5 in human NCI-H23 cells at 1 uM by mass spectrometry based pull down assay; type: cell-based
[8] = target: 80S Ribosome (Homo sapiens) (UniProt P08865+P42677+P62753+P15880+P23396+P61247+P62701+P22090+P46782+P62081+P62241+P46781+P46783+P62280+P25398+P62277+P62263+P62841+P62244+P62249+P08708+P62269+P39019+P60866+P63220+P62266+P62847+P62851+P62854+P62979+P62857+P62273+P62861+P39023+P36578+P46777+Q02878+P18124+P62424+P62917+P32969+P27635+P62906+P62913+P30050+P26373+P40429+P50914+P61313+P18621+Q07020+Q02543+P84098+P46778+P35268+P62829+P62750+P83731+P61254+P61353+P46776+P46779+P47914+P62888+P62899+P62910+P49207+P42766+P18077+Q9Y3U8+P83881+P61927+P61513+P63173+P62891+P62945+P05388+P05386); experiment: Binding affinity to RPS10 in human NCI-H23 cells at 1 uM by mass spectrometry based pull down assay; type: cell-based
[9] = target: T-complex protein 1 subunit theta (Homo sapiens) (UniProt P50990); experiment: Binding affinity to CCT8 in human NCI-H23 cells at 1 uM by mass spectrometry based pull down assay; type: cell-based
[10] = target: Eukaryotic translation initiation factor 6 (Homo sapiens) (UniProt P56537); experiment: Binding affinity to EIF6 in human NCI-H358 cells at 1 uM by mass spectrometry based pull down assay; type: cell-based
[11] = target: Proto-oncogene tyrosine-protein kinase Src (Homo sapiens) (UniProt P12931); experiment: Binding affinity to SRC in human NCI-H358 cells at 1 uM by mass spectrometry based pull down assay; type: cell-based
[12] = target: Thymidylate kinase (Homo sapiens) (UniProt P23919); experiment: Binding affinity to DTYMK in human NCI-H358 cells at 1 uM by mass spectrometry based pull down assay; type: cell-based
[13] = target: Transmembrane emp24 domain-containing protein 10 (Homo sapiens) (UniProt P49755); experiment: Binding affinity to TMED10 in human NCI-H358 cells at 1 uM by mass spectrometry based pull down assay; type: cell-based
[14] = target: AP-2 complex subunit alpha-1 (Homo sapiens) (UniProt O95782); experiment: Binding affinity to AP2A1 in human NCI-H358 cells at 1 uM by mass spectrometry based pull down assay; type: cell-based
[15] = target: ATP-dependent RNA helicase DHX15 (Homo sapiens) (UniProt O43143); experiment: Binding affinity to DHX15 in human NCI-H358 cells at 1 uM by mass spectrometry based pull down assay; type: cell-based
[16] = target: Vesicle-trafficking protein SEC22b (Homo sapiens) (UniProt O75396); experiment: Binding affinity to SEC22B in human NCI-H358 cells at 1 uM by mass spectrometry based pull down assay; type: cell-based
[17] = target: Quinone oxidoreductase (Homo sapiens) (UniProt Q08257); experiment: Binding affinity to CRYZ in human NCI-H358 cells at 1 uM by mass spectrometry based pull down assay; type: cell-based
[18] = target: T2, Dual specificity mitogen-activated protein kinase kinase 3 (Homo sapiens) (UniProt P46734); experiment: Inhibition of full length human MEK3 (1 to 318 residues) expressed in mammalian expression system assessed as enzyme activity at 1 uM by KINOMEScan assay relative to control; set-up: scale not given: the % may be the effect or the level left
T2 sequence (whole entry): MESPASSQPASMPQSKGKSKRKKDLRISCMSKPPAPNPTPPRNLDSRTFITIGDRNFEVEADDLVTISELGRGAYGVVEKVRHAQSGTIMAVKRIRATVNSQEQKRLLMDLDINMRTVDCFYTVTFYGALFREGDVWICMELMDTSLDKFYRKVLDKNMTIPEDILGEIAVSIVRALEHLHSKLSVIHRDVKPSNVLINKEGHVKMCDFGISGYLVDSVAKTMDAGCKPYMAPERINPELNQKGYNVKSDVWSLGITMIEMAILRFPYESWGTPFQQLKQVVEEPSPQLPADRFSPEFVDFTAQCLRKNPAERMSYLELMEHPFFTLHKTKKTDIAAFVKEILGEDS
How it was run: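 In vitro ATP-site competition binding assay (KinomeScan) across a panel of 456 kinases. Compound was tested at 1 and 10 μM. The read-out is the binding inhibition score relative to control.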

Y-box-binding protein 1 (Homo sapiens), sequence (P67809 whole entry): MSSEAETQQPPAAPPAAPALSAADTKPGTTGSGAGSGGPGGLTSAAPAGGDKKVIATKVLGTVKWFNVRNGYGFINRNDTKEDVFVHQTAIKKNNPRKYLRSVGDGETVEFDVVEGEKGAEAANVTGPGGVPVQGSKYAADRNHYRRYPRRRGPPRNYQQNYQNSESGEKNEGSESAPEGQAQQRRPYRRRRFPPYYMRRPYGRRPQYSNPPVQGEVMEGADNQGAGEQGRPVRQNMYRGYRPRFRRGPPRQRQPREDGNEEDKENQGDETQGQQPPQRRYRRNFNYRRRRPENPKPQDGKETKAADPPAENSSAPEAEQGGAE
Thymidylate kinase (Homo sapiens), sequence (P23919 whole entry, the tested form may be a part): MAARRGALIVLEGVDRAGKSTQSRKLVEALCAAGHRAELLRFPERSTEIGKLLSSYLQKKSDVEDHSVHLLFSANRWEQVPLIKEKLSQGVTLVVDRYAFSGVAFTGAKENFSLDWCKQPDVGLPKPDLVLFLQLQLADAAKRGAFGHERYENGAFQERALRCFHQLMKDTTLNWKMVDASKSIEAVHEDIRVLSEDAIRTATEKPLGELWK
Dynamin-binding protein (Homo sapiens), sequence (Q6XZF7 whole entry): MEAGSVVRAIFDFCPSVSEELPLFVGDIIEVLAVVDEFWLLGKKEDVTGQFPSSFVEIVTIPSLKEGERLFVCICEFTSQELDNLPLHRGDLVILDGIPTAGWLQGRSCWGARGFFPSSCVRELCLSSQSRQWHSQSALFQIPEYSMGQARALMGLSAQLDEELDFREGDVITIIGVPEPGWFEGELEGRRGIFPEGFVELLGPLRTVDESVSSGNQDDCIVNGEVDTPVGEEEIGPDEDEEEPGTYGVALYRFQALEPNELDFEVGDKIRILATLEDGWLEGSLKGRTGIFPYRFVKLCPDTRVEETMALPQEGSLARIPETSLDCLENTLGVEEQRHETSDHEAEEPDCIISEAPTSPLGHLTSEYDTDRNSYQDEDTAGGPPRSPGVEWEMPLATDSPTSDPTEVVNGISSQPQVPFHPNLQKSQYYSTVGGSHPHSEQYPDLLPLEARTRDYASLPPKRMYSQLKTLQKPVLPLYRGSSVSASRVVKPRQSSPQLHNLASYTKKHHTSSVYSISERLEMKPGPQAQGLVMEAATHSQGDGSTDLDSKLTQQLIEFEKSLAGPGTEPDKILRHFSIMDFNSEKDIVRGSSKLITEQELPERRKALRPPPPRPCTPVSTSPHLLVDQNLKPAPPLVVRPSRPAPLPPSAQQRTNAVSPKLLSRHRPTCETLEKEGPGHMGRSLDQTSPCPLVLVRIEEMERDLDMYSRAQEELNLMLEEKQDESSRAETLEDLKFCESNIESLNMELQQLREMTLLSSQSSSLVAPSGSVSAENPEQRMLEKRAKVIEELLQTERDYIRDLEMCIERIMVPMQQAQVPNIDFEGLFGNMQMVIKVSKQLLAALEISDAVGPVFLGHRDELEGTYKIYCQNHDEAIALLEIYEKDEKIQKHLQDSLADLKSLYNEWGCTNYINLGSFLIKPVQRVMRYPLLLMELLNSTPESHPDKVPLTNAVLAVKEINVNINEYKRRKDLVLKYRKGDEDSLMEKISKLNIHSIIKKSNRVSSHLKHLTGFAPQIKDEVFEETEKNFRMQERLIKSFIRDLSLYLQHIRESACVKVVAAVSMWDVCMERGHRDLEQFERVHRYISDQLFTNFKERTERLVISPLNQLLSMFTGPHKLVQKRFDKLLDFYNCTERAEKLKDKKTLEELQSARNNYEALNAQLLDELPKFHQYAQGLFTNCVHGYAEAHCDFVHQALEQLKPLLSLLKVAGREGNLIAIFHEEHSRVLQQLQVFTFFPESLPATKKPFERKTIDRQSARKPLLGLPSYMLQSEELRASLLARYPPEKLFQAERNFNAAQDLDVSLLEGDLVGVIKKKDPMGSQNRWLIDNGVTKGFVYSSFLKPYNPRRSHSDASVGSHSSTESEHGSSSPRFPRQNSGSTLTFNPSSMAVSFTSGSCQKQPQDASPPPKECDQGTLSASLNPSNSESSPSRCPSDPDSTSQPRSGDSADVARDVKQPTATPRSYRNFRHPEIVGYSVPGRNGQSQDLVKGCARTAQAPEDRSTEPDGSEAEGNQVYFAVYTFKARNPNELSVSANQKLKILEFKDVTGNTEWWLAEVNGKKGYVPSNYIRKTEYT
Vesicle-trafficking protein SEC22b (Homo sapiens), sequence (O75396 whole entry): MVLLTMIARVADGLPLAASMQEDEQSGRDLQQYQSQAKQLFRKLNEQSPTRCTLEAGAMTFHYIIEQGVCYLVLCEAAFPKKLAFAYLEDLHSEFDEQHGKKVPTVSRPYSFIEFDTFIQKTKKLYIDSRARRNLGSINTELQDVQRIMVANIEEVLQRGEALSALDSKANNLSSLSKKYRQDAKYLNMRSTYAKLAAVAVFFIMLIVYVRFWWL
AP-2 complex subunit alpha-1 (Homo sapiens), sequence (O95782 whole entry, one chain of several): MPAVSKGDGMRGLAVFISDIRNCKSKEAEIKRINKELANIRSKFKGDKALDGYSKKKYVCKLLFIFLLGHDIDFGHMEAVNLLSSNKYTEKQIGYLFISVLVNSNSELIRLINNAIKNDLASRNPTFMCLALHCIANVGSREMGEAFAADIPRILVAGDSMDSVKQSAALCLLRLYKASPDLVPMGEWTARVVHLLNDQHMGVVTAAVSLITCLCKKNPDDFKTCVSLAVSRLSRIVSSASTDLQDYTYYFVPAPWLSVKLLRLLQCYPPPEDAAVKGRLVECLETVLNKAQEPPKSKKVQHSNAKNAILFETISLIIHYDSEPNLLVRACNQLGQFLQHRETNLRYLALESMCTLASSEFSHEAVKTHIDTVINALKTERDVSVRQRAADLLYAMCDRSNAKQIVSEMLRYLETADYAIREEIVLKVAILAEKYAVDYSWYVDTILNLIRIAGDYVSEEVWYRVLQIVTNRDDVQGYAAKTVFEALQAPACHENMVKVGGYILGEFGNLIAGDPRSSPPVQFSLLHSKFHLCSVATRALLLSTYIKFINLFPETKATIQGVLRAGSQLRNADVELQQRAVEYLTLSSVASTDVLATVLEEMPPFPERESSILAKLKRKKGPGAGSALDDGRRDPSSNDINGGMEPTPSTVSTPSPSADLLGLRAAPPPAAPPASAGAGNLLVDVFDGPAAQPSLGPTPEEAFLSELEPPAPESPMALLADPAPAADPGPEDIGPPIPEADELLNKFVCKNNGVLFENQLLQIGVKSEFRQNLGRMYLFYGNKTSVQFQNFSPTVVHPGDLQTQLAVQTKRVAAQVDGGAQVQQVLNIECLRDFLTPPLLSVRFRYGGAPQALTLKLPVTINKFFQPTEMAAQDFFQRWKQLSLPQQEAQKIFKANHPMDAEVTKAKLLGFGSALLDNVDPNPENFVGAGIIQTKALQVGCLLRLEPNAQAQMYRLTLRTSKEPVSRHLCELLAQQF
ATP-dependent RNA helicase DHX15 (Homo sapiens), sequence (O43143 whole entry): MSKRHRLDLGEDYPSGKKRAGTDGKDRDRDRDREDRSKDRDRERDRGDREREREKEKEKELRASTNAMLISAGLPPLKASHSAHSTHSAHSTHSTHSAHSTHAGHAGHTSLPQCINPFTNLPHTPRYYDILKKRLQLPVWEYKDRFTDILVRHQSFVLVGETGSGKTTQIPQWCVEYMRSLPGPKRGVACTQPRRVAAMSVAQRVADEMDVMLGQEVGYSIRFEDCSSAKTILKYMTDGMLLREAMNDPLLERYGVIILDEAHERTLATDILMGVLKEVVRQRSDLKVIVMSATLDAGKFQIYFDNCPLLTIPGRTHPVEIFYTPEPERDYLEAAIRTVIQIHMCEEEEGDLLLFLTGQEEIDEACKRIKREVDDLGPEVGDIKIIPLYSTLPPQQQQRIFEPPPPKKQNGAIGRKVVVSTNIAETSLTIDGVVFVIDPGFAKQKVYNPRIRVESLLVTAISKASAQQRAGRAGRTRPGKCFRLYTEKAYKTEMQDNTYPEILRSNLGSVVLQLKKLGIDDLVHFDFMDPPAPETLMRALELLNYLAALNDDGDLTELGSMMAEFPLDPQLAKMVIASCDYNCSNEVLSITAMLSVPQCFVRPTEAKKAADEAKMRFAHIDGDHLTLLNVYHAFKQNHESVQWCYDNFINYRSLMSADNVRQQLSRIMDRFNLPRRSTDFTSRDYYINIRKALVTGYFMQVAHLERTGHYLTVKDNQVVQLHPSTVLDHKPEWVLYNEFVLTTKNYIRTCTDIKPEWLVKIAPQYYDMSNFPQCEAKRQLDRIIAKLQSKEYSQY
Quinone oxidoreductase (Homo sapiens), sequence (Q08257 whole entry, the tested form may be a part): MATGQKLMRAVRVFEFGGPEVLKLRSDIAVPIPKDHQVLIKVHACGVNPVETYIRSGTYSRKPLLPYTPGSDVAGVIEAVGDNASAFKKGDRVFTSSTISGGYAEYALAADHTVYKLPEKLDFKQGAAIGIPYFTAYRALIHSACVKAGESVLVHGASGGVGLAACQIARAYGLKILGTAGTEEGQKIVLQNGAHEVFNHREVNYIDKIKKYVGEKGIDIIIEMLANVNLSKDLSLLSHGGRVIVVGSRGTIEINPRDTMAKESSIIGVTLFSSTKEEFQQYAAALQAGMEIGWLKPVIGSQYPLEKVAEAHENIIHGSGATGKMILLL
Proto-oncogene tyrosine-protein kinase Src (Homo sapiens), sequence (P12931 2-536 limits assumed): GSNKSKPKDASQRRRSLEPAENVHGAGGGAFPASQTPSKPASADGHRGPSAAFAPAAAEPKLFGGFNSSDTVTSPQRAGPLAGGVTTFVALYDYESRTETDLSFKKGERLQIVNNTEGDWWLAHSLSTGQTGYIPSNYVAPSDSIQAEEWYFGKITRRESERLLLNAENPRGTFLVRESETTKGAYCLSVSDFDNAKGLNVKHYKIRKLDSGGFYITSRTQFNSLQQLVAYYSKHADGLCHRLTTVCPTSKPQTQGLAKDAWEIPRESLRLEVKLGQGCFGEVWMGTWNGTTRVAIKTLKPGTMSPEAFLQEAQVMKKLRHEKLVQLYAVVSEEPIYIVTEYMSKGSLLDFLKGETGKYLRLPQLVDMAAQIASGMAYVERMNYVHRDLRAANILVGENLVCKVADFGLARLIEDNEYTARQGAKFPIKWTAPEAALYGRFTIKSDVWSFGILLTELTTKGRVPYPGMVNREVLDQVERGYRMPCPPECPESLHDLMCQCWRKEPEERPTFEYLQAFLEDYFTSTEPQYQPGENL

IC50 [1] [µM] | Activity [2] | Activity [3] | Activity [4] | Activity [5] | Activity [6] | Activity [7] | Activity [8] | Activity [9] | Activity [10] | Activity [11] | Activity [12] | Activity [13] | Activity [14] | Activity [15] | Activity [16] | Activity [17] | SMILES | Activity [18] [%]
0.033 | Active | Active | Active | Active | Active | Active | Active | Active | Active | Active | Active | Active | Active | Active | Active | Active | C=CC(=O)Nc1ccccc1Nc1nc(Nc2ccc(N3CCN(CCOCCOCCOCCNC(=O)CCCC[C@@H]4SC[C@@H]5NC(=O)N[C@@H]54)CC3)cc2)ncc1Cl | –
– | – | – | – | – | – | – | – | – | – | – | – | – | – | – | – | – | COc1cc(O)c2c(c1)/C=C/C[C@H](O)[C@H](O)C(=O)/C=C\C[C@H](C)OC2=O | 22
